{"source": "ChEMBL document CHEMBL1140153", "about": "“Structure-activity relationships of truncated D- and l-4'-thioadenosine derivatives as species-independent A3 adenosine receptor antagonists” (J Med Chem, 2008)", "key": {"[1]": {"target": "T1, Adenosine receptor A3 (Homo sapiens) (UniProt P0DMS8)", "T1 sequence (whole entry)": "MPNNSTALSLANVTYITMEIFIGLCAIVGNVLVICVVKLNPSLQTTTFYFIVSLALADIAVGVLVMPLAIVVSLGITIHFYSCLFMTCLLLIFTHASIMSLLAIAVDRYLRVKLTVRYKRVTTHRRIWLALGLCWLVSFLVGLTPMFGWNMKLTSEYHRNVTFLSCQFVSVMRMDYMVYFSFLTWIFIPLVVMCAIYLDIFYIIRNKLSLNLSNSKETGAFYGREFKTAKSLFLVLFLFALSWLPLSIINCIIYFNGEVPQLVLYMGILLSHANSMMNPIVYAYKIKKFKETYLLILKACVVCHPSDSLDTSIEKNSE", "experiment": "Antagonist activity at human adenosine A3 receptor expressed in CHO cells assessed as inhibition of forskolin-stimulated cAMP production at 10 uM relative to (2S,3S,4R,5R)-5-(6-(3-iodobenzylamino)-9H-purin-9-yl)-3,4-dihydroxy-N-methyl-tetrahydrothiophene-2-carboxamide", "assay_type": "functional, cell-based", "set-up": "scale not given: the % may be the effect or the level left", "procedure,_shortened": "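CHO cells stably expressing human A3 AR; forskolin-stimulated cAMP production measured with test compound at 10 μM; response given as mean percentage of a full A3 agonist's effect, n = 1–3.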"}, "Adenosine receptor A3 [2]": {"target": "T2, Adenosine receptor A3 (Rattus norvegicus, UniProt P28647)", "T2 sequence (P28647 whole entry)": "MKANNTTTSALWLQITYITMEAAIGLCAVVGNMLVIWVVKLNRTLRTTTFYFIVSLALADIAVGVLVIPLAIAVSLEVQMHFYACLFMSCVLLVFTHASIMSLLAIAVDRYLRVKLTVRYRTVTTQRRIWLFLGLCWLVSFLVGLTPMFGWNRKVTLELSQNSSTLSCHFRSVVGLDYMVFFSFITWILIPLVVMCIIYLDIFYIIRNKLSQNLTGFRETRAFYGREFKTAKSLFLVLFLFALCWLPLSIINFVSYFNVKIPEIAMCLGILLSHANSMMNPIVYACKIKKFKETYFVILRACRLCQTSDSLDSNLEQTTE", "experiment": "Displacement of [125I]I-AB-MECA from rat adenosine A3 receptor expressed in CHO cells", "assay_type": "cell-based"}, "Adenosine receptor A1": {"target": "T3, Adenosine receptor A1 (Homo sapiens, UniProt P30542)", "T3 sequence (P30542 whole entry)": "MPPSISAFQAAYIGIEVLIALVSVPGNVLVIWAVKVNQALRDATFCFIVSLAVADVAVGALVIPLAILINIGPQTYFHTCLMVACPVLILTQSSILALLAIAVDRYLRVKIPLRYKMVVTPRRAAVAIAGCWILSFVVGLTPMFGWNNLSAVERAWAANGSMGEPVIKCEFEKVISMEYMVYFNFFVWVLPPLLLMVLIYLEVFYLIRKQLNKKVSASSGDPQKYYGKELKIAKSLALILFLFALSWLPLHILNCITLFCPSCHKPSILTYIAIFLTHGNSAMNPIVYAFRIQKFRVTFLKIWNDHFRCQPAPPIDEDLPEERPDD", "experiment": "Displacement of [3H]CCPA from human adenosine A1 receptor expressed in CHO cells", "assay_type": "cell-based"}, "Adenosine receptor A3 [3]": {"target": "T4, Adenosine receptor A3 (Homo sapiens, UniProt P0DMS8)", "T4 sequence (P0DMS8 whole entry)": "T1 sequence (whole entry)", "experiment": "Displacement of [125I]I-AB-MECA from human adenosine A3 receptor expressed in CHO cells", "assay_type": "cell-based"}, "[4]": {"target": "T1, Adenosine receptor A3 (Homo sapiens)", "experiment": "Displacement of [125I]I-AB-MECA from human adenosine A3 receptor expressed in CHO cells at 10 uM", "assay_type": "cell-based", "procedure,_shortened": "(§1)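 Membranes (20 μg protein) from CHO cells stably expressing human or rat A3 AR were incubated with 0.5 nM [125I]I-AB-MECA and increasing ligand concentrations in 50 mM Tris-HCl pH 7.4 with 10 mM MgCl2 for 60 min at 25 °C. Nonspecific binding was set with 10 μM NECA. Filtration through GF/B, washed ×3 with ice-cold buffer, γ-counting.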"}, "[5]": {"target": "T5, Adenosine receptor A1 (Homo sapiens) (UniProt P30542)", "T5 sequence (whole entry)": "T3 sequence (P30542 whole entry)", "experiment": "Displacement of [3H]CCPA from human adenosine A1 receptor expressed in CHO cells at 10 uM", "assay_type": "cell-based", "procedure,_shortened": "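Human A1 AR CHO membranes (40 μg/tube) were incubated with 1 nM [3H]CCPA in 50 mM Tris-HCl pH 7.4 with 10 mM MgCl2 for 60 min at 25 °C; 10 μM NECA defined nonspecific binding; GF/B filtration.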"}, "[6]": {"target": "Adenosine receptor A2a (Homo sapiens) (UniProt P29274)", "sequence (P29274 whole entry)": "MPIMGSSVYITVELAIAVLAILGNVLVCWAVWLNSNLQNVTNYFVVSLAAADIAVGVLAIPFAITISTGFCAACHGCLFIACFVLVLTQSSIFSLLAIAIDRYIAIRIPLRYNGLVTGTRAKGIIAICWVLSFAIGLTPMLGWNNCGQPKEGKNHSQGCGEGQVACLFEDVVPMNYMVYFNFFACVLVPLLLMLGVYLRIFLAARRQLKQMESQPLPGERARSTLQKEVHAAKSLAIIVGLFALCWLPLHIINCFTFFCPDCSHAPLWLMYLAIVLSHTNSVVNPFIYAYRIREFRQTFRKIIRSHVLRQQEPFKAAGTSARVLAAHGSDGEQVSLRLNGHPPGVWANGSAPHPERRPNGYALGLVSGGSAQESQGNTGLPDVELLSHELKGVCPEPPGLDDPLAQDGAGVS", "experiment": "Displacement of [3H]CGS-21680 from human adenosine A2A receptor expressed in HEK293 cells at 10 uM", "assay_type": "cell-based", "procedure,_shortened": "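Human A2A AR HEK-293 membranes (20 μg/tube) with [3H]CGS21680 in 50 mM Tris-HCl pH 7.4 with 10 mM MgCl2, 60 min at 25 °C; nonspecific binding with 10 μM NECA; GF/B filtration.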"}, "[7]": {"target": "T6, Adenosine receptor A3 (Rattus norvegicus) (UniProt P28647)", "T6 sequence (whole entry)": "T2 sequence (P28647 whole entry)", "experiment": "Displacement of [125I]I-AB-MECA from rat adenosine A3 receptor expressed in CHO cells at 10 uM", "assay_type": "cell-based", "procedure,_shortened": "as §1"}, "[8]": {"target": "T7, Adenosine receptor A2b (Homo sapiens) (UniProt P29275)", "T7 sequence (whole entry)": "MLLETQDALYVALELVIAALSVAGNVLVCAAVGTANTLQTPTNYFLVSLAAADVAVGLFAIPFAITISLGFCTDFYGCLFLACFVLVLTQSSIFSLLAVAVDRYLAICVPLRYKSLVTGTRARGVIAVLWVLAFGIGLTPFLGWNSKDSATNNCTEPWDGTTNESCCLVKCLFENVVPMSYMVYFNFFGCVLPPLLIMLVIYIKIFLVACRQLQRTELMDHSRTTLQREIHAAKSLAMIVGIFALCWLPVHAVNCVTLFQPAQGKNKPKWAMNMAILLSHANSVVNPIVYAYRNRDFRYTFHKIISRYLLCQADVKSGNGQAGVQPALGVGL", "experiment": "Agonist activity at human adenosine A2B receptor by cAMP assay", "assay_type": "functional"}, "[9]": {"target": "T7, Adenosine receptor A2b (Homo sapiens)", "experiment": "Antagonist activity at human adenosine A2B receptor by cAMP assay", "assay_type": "functional"}}, "note": "Active and inactive are the calls of the source. No cut-off for these calls is given here.", "data": [{"smiles": "CNC(=O)[C@H]1S[C@@H](n2cnc3c(NCc4cccc(I)c4)ncnc32)[C@H](O)[C@@H]1O", "values": [{"measurement": "Activity", "setting": "[1]", "value": "Active"}, {"measurement": "Ki", "setting": "Adenosine receptor A3 [2]", "value": 1.86, "unit": "nM"}, {"measurement": "Ki", "setting": "Adenosine receptor A1", "value": 17.3, "unit": "nM"}, {"measurement": "Ki", "setting": "Adenosine receptor A3 [3]", "value": 0.25, "unit": "nM"}]}, {"smiles": "O[C@H]1[C@@H](O)CS[C@@H]1n1cnc2c(NCc3cccc(Br)c3)nc(Cl)nc21", "values": [{"measurement": "inhibition", "setting": "[4]", "value": 12.6, "unit": "%"}, {"measurement": "Activity", "setting": "[1]", "value": "< 10", "unit": "%"}, {"measurement": "inhibition", "setting": "[5]", "value": 6.1, "unit": "%"}, {"measurement": "inhibition", "setting": "[6]", "value": 45.7, "unit": "%"}]}, {"smiles": "CNc1ncnc2c1ncn2[C@@H]1SC[C@@H](O)[C@H]1O", "values": [{"measurement": "Activity", "setting": "[1]", "value": "< 10", "unit": "%"}, {"measurement": "inhibition", "setting": "[7]", "value": 28, "unit": "%"}, {"measurement": "Ki", "setting": "Adenosine receptor A1", "value": 1070, "unit": "nM"}, {"measurement": "Ki", "setting": "Adenosine receptor A3 [3]", "value": 4.8, "unit": "nM"}, {"measurement": "inhibition", "setting": "[6]", "value": 22, "unit": "%"}]}, {"smiles": "O[C@@H]1[C@H](O)CS[C@H]1n1cnc2c(NCc3cccc(F)c3)ncnc21", "values": [{"measurement": "Activity", "setting": "[1]", "value": "< 10", "unit": "%"}, {"measurement": "Ki", "setting": "Adenosine receptor A3 [2]", "value": 98, "unit": "nM"}]}, {"smiles": "O[C@@H]1[C@H](O)CS[C@H]1n1cnc2c(NCc3cccc(I)c3)nc(Cl)nc21", "values": [{"measurement": "Activity", "setting": "[8]", "value": "inactive"}, {"measurement": "Activity", "setting": "[9]", "value": "inactive"}, {"measurement": "Activity", "setting": "[1]", "value": "< 10", "unit": "%"}]}, {"smiles": "CNc1nc(Cl)nc2c1ncn2[C@@H]1SC[C@@H](O)[C@H]1O", "values": [{"measurement": "Activity", "setting": "[1]", "value": "< 10", "unit": "%"}]}, {"smiles": "O[C@@H]1[C@H](O)CS[C@H]1n1cnc2c(NCc3cccc(Br)c3)ncnc21", "values": [{"measurement": "Activity", "setting": "[1]", "value": "< 10", "unit": "%"}, {"measurement": "Ki", "setting": "Adenosine receptor A3 [2]", "value": 6.3, "unit": "nM"}]}, {"smiles": "O[C@@H]1[C@H](O)CS[C@H]1n1cnc2c(NCc3cccc(I)c3)ncnc21", "values": [{"measurement": "Activity", "setting": "[1]", "value": "< 10", "unit": "%"}]}, {"smiles": "O[C@@H]1[C@H](O)CS[C@H]1n1cnc2c(NCc3cccc(Cl)c3)nc(Cl)nc21", "values": [{"measurement": "Activity", "setting": "[1]", "value": "< 10", "unit": "%"}]}, {"smiles": "O[C@H]1[C@@H](O)CS[C@@H]1n1cnc2c(NCc3cccc(I)c3)nc(Cl)nc21", "values": [{"measurement": "inhibition", "setting": "[4]", "value": 18.4, "unit": "%"}, {"measurement": "Activity", "setting": "[1]", "value": "< 10", "unit": "%"}, {"measurement": "inhibition", "setting": "[5]", "value": -8, "unit": "%"}, {"measurement": "inhibition", "setting": "[6]", "value": -0.95, "unit": "%"}]}, {"smiles": "O[C@@H]1[C@H](O)CS[C@H]1n1cnc2c(NCc3cccc(Cl)c3)ncnc21", "values": [{"measurement": "Activity", "setting": "[1]", "value": "< 10", "unit": "%"}, {"measurement": "Ki", "setting": "Adenosine receptor A3 [2]", "value": 17, "unit": "nM"}]}, {"smiles": "O[C@@H]1[C@H](O)CS[C@H]1n1cnc2c(NCc3cccc(F)c3)nc(Cl)nc21", "values": [{"measurement": "Activity", "setting": "[1]", "value": "< 10", "unit": "%"}]}, {"smiles": "O[C@@H]1[C@H](O)CS[C@H]1n1cnc2c(NCc3cccc(Br)c3)nc(Cl)nc21", "values": [{"measurement": "Activity", "setting": "[1]", "value": "< 10", "unit": "%"}]}]}
